ALR H2O2 inh: inhibitors of human sulfhydryl oxidase ALR | P55789 | purified ALR, DTT oxidation, H2O2 HRP-luminol luminescence | inhibition, % (no concentration beside the values) | 290,000 tested, 3.8% active | AID 485317;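 active = mean replicate inhibition above about 79%, with every replicate also reaching it, limit read from the data; inconclusive = only one of the two criteria met; inactive = mean below limit and not every replicate reaching it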
Target sequence (P55789 whole entry, looked up): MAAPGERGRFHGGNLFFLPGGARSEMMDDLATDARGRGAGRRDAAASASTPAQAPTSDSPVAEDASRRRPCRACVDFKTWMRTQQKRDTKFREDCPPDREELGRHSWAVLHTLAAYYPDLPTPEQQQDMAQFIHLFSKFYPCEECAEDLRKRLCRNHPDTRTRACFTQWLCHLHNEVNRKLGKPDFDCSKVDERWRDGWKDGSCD
NLRP3 yeast inh: NALP3 inhibition in yeast; Yeast reconstituted NLRP3/ASC/caspase-1, beta-gal luminescence, 24 h; inhibition, % at 10 µM; 330,000 tested, 0.39% active;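 active = inhibition of 50% or more; inactive = inhibition below 50%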;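 note: plate controls were induced DMSO wells for no effect and uninduced yeast grown without galactose for full effect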
Calb FLC: C. albicans growth modulation with fluconazole | C. albicans CaCi-2 (fluconazole-resistant clinical isolate) + fluconazole, Alamar Blue growth, 48 h | growth inhibition, % (concentration not given with the values) | 300,000 tested, 0.57% active;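 active = growth inhibition above about 58% in most replicates, limit read from the data, passing the limit was not always enough; inconclusive = exactly half the replicates above a set limit; inactive = most replicates below a set limit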;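 note: all wells also contain fluconazole at 8 µg/ml as a sub-toxic cotreatment; 0% = median of DMSO wells and 100% = median of geldanamycin control wells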
NALP1 inh: blocks the NALP1 inflammasome reconstituted in yeast | S. cerevisiae NALP1/ASC/caspase-1 growth, X-gal OD620, 72 h | inhibition, % at 10 µM | 280,000 tested, 0.61% active | AID 2071; in the data active = inhibition mostly above about 24%, no sharp cut-off; inactive = mostly below about 32%
UCH37 inh: human UCH37 deubiquitinating enzyme inhibition; 330,000 tested, 0.33% active; inhibition, % (test concentration not listed); Q9Y5K5; purified proteasome/UCH37, Ub-AMC cleavage fluorescence;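 active = mean inhibition over replicate wells above about 20%, limit read from the data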;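 note: 0% = compound-free wells with enzyme and 100% = wells lacking proteasome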
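Assay system: Proteasome-bound UCH37. Buffer or medium: pH 7.4 Tris-HCl (50 mM) with ovalbumin, ATP-MgCl2, DTT. Incubation: 30 min preincubation with enzyme, 25 min cleavage at room temperature. Measured by: fluorescence, ex 355 nm, em 460 nm. Read-out basis: percent inhibition. Control set: wells without proteasome as full block, compound-free enzyme plus substrate as uninhibited.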
ATG4B inh: inhibitors of human ATG4B cysteine protease; 340,000 tested, 0.51% active; ATG4B cleavage of LC3-PLA2, NBD-HPC fluorescence, 1 h; inhibition, % at 8.33 µM; in the data active = inhibition above about 40%
Target sequence (Q9Y4P1 whole entry, looked up): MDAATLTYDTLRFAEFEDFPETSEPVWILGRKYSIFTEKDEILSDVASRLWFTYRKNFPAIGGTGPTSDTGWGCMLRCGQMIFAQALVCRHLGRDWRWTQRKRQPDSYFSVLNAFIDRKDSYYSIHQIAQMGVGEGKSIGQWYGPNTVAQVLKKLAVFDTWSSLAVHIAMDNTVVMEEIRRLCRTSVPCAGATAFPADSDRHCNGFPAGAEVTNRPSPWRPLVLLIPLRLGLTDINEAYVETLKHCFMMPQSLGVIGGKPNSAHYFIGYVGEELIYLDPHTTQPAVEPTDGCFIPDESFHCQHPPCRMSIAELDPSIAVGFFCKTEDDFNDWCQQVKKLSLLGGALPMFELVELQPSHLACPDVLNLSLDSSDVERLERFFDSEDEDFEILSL
An asterisk follows results filed as active; ? = inconclusive; · = no result shown. Hits are enriched below; roughly 4.8% of the tested compounds scored in any of these assays.

SMILES | ALR H2O2 inh | NLRP3 yeast inh | Calb FLC | NALP1 inh | UCH37 inh | ATG4B inh
CC(C)C[C@H]1CN=C(Nc2ccccc2)N1CCCC1CCCCC1 | 4.0 | 25.9 | 76.6* | 34.1 | 2.2 | 5.6
Cc1ccc(-c2nn(Cc3ccccc3)cc2/C=C/C(=O)O)cc1 | 3.1 | 8.4 | 10.4 | 17.3 | 0.9 | -17.0
O=C(NN=Cc1cccnc1)c1ccc2ccccc2c1O | · | · | · | · | 5.1 | ·
COc1ccc(NC(=O)NNC(=O)COc2ccc3ccccc3c2)cc1OC | -44.2 | 3.5 | 6.8 | 2.7 | 6.9 | -6.6
CCCCC(=O)NN=Cc1ccc(Sc2cccc3cccnc23)o1 | · | · | · | · | 1.2 | ·
Oc1ccc(C=NN2CCN(c3ccccn3)CC2)cc1 | · | · | · | · | 2.3 | ·
CCn1c(/C=C/c2ccc(O)cc2)nc2ccccc2c1=O | 97.6* | 16.4 | 32.8 | 24.9 | -6.0 | -4.8
CCOC(=O)Cn1c(=O)oc2cc(S(=O)(=O)Nc3ccc(N(CC)CC)cc3C)ccc21 | 98.8* | 7.9 | 7.4 | 2.4 | 3.1 | -2.5
O=C1CC(NNc2ccccc2)C(=O)N1c1ccccc1 (configuration not stated) | 99.7* | 19.3 | ? | 26.4 | · | -1.9
COc1cccc(-c2csc(N3CCN(CC(=O)Nc4ccc5c(c4)OCO5)CC3)n2)c1 | · | 15.5 | -13.8 | 9.4 | 4.4 | 7.3
CCNC(=S)Nc1cc(-c2ccc(Cl)cc2)[nH]n1 | 96.6* | 23.2 | -2.3 | -1.6 | 0.8 | 1.0
CCN1/C(=C/c2cccc[n+]2C)Sc2ccc(OC)cc21 | 98.2* | 5.7 | 98.9* | 19.1 | · | -1.4
CCn1c(SCC(=O)c2ccc(O)c(O)c2)nnc1-c1ccccc1 | 97.6* | -12.1 | 0.2 | · | 2.7 | -3.1
Cc1ccc2nc(Nc3ccccc3)c(C=NO)c(=O)n2c1 | · | · | · | · | 1.9 | ·
O=C1NC(=Nc2ccc(Cl)cc2)/C(=C/c2ccco2)S1 | 86.8* | 3.4 | -23.6 | 26.1 | 6.8 | 9.9
COc1ccc(C=NNC(=O)CCNc2n[nH]c(=O)[nH]c2=O)c(OC)c1 | · | · | · | · | 7.2 | ·
CC(CCc1ccccc1)NC(=O)CN1CCSc2ccccc21 (configuration not stated) | 98.9* | 1.4 | 11.1 | 6.7 | -0.1 | 4.8
Cc1c2c(nc3ccccc13)CCC(C)C2 (configuration not stated) | 2.6 | 22.8 | -0.2 | 36.4* | 3.7 | 0.9
O=C(CN1CCOCC1)NN=Cc1ccc(-c2ccc(Br)cc2)o1 | · | · | · | · | -5.8 | ·
O=S(=O)(NN=C1CCCc2ccccc21)c1ccc(Br)cc1 | · | · | · | · | 4.3 | ·
CCOC(=O)CSc1nc2ccc(N)cc2s1 | 99.2* | 6.4 | -14.6 | 21.5 | -1.9 | -3.2
O=S1CCC(=NO)c2ccccc21 (configuration not stated) | · | · | · | · | 0.0 | ·
COc1cccc(C=NNc2nccnc2Cl)c1O | · | · | · | · | 10.3 | ·
Oc1ccc(/C=N/Nc2cc(N3CCOCC3)nc(N3CCOCC3)n2)cc1 | 100.2* | 13.5 | -1.6 | · | · | 4.2
Clc1ccc(-c2c[n+](Cc3ccc(Br)cc3)c3n2CCCCC3)cc1 | -11.0 | 16.0 | 106.4* | · | 9.6 | 4.6
SMILES | ALR H2O2 inh | NLRP3 yeast inh | Calb FLC | NALP1 inh | UCH37 inh | ATG4B inh
O=C1CCCC(=NNC(=O)c2ccc(COc3cccc4cccnc34)cc2)C1 | · | · | · | · | -1.1 | ·
COc1ccc(C=NNc2nnc(Cc3ccc(OC)c(OC)c3)c(=O)[nH]2)cc1OC | · | · | · | · | 5.2 | ·
CN(C)c1ccc(/C=N/NC(=O)CNC(=O)c2ccncc2)cc1 | 98.5* | -1.2 | 10.2 | 4.0 | · | 6.3
O=C(Nc1ccc(SC(F)F)cc1)C1CC(=O)N(Cc2ccccc2)C1 (configuration not stated) | 94.8* | 15.0 | 4.7 | 19.0 | 6.0 | -10.1
COc1ccc(-c2cc(C(F)(F)F)c3c(=O)n(-c4ccccc4)[nH]c3n2)cc1 | 99.3* | 4.7 | 21.1 | 3.1 | 8.6 | 21.1
CC(=NNS(=O)(=O)c1cccc([N+](=O)[O-])c1)c1ccc2c(c1)OCO2 | · | · | · | · | 1.0 | ·
COc1ccc(/C(C)=N/N2C(=O)c3ccccc3NC2c2ccc(O)c(OC)c2)cc1 (configuration not stated) | 98.7* | -6.3 | -2.3 | -1.4 | · | 4.9
O=C(COc1ccc(Cl)cc1Cl)NCc1ccco1 | 20.1 | 28.2 | -12.4 | 6.6 | -1.1 | -3.3
Cn1cccc1-c1cc(C(=O)NN=Cc2ccccc2Cl)[nH]n1 | · | · | · | · | -5.6 | ·
COc1cc(NCc2ccccc2)c2ncn(C(C)C)c2c1 | 98.3* | 25.6 | · | · | 2.2 | -3.5
N#Cc1c(NC(=O)CSc2n[nH]c(N)n2)oc(-c2ccccc2)c1-c1ccccc1 | 79.2* | 18.7 | 34.7 | -8.9 | 2.6 | -8.0
COc1ccc(C(=O)NCC(=O)NN=Cc2c(C)[nH]c3ccccc23)cc1OC | · | · | · | · | 7.0 | ·
O=C(O)CCCn1nc(-c2ccccc2)c2ccccc21 | 59.0 | 13.8 | 3.3 | 9.3 | 1.5 | -12.2
O=C(O)COc1ccccc1C=NNC(=O)c1cccc(S(=O)(=O)Nc2cccc(Cl)c2)c1 | · | · | · | · | 6.3 | ·
O=C(Nc1ccc2c(c1)OCCO2)c1ccc(Cl)c([N+](=O)[O-])c1 | -2.1 | 20.2 | -19.4 | 6.6 | 4.5 | -0.5
O=C(CCN1C(=O)C2C3C=CC(C3)C2C1=O)NC1CCCCC1 (configuration not stated) | -6.1 | 3.0 | -3.0 | 36.8* | · | 3.5
COc1ccc(-c2nc(CS(=O)CC(=O)NC3CCCCCC3)c(C)o2)cc1 (configuration not stated) | 98.2* | 3.0 | 2.1 | 6.9 | 0.7 | 1.9
NC(=O)c1sc(=S)n(-c2ccc(Br)cc2)c1N | 95.5* | 1.2 | 1.0 | -12.6 | 12.7 | -2.5
CCCc1ccc(C(=O)NNC(=O)c2ccc(Cl)cc2)cc1 | -12.5 | 18.3 | 3.5 | 2.3 | 2.4 | -3.2
O=C(CCC(=O)Nc1ccc(F)cc1)NN=Cc1ccccc1O | · | · | · | · | -31.5 | ·
CC(C)(C)OC(=O)NCCCC1=CC2=CC(=O)C(C)(OC(=O)c3ccc(Cl)nc3)C(=O)C2=CO1 (configuration not stated) | 0.3 | 22.5 | -3.3 | · | · | ·
O=c1c2c3nc4ccccc4nc3n(N=Cc3ccco3)c2ncn1CCC1=CCCCC1 | · | · | · | · | -9.8 | ·
Clc1ccccc1-c1nn2c(COc3ccccc3)nnc2s1 | -5.7 | 20.7 | -1.7 | 40.2* | 3.1 | 10.2
Cc1nc(Cl)cc(N/N=C/c2ccc(O)cc2)n1 | 98.8* | 18.1 | -1.8 | 7.3 | · | -4.4
CC(CCN1CCc2nc(-c3ccccc3)c(-c3ccccc3)cc2C1)=NOC[C@@H](C)[C@H](OCc1ccccc1)C(C)C | · | · | · | · | 3.3 | ·
Cc1nc2ccccc2c(=O)n1CCc1ccc(O)cc1 | 95.8* | 9.9 | 3.0 | 11.1 | 4.5 | -3.1
